# High-throughput results deposited in PubChem BioAssay by several laboratories.
# PHOSPHO1 block: PubChem AID 1565; Phosphoethanolamine/phosphocholine phosphatase (Homo sapiens), Q8TCT1; recombinant PHOSPHO1, absorbance phosphatase assay; inhibition, % at 13.3 µM; 290,000 tested, 1.1% active; in the data active means inhibition above about 60%
# Target sequence (Q8TCT1 whole entry, looked up): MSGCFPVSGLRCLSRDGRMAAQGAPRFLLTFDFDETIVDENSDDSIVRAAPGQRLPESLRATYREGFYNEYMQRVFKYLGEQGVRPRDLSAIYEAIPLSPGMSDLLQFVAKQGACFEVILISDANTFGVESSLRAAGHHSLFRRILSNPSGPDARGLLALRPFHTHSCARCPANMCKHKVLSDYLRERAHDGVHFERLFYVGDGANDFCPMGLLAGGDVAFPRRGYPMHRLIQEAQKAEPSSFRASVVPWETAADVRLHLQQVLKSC
# HSF1 inh: HSF1 inhibitors in luciferase reporter cells, primary screen, cell-based, NIH3T3, luminescence | AID 2098, 2009 | activity change, negative = inhibition, % at 7.5 µM (by protocol) | 300,000 tested, 0.77% active | NIH3T3-HGL HSE-luciferase, MG132-induced, luminescence 8 h; active compounds read low;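 active means more than half of replicate wells show activity change below -50%, luminescence cut by over half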;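 further: luciferase reports HSF-1 transcriptional activity via heat shock element; 0% = median of DMSO wells and -100% = zero luminescence signal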
# HCV core dimer: inhibitors of HCV core protein dimerization, primary screen, biochemical, TR-FRET, high-throughput | TR-FRET GST/Flag-core106 dimerization, 1536-well | inhibition, % at 5 µM | 300,000 tested, 0.33% active | AID 1899, 2009;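 active means inhibition above the mean of all tested compounds plus 3 SD, set per screening campaign, cut at about 45% in these data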
#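 assay system = GST-tagged and Flag-tagged HCV core protein residues 1-106 | controls = unlabelled core106 and no-GST-core106 wells | incubation = compound-protein-antibody incubation 4 h at 22.5 °C | probe or stimulus = Eu donor and XL665 acceptor anti-tag antibodies | read-out = % inhibition based on acceptor/donor emission ratio | signal = TR-FRET 671 and 617 nm emission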
# AI-2 QS modul: Vibrio harveyi AI-2 quorum sensing modulators, primary screen, JMH597 strain, luminescence/OD600 ratio; Vibrio harveyi JMH597 AI-2 luminescence/OD600 ratio, 9 h; active compounds read low; strain lacks LuxN and CqsS sensors; 0 = neutral-control median; activity change, % at 7.5 µM; 300,000 tested, 0.4% active; AID 2094, 2009; in the data active means activity change below about -75%, passing the limit was not always enough;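 further: luminescence divided by OD600 gain over 9 h not by final OD600 alone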
# HSF-1 act: HSF-1 activators, primary screen, NIH3T3-HGL cells, MG132 stress, luminescence, single point | activation, % at 9 µM | 300,000 tested, 1.7% active | NIH3T3-HGL HSF-1 luciferase reporter, 8 h; 100% = twice DMSO control signal;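 active means mean replicate activation of at least 50% with a set share of replicates each reaching 50%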;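 further: 0% = median of the neutral control wells and 100% = twice that signal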
# ALR H2O2 inh: inhibitors of human ALR sulfhydryl oxidase, primary screen, biochemical, H2O2 detection, HRP-luminol luminescence, single point | FAD-linked sulfhydryl oxidase ALR (Homo sapiens), P55789 | purified ALR, DTT oxidation | inhibition, % (concentration not given with the values) | 290,000 tested, 3.8% active | AID 485317, 2010;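 active means mean replicate inhibition above about 79%, with every replicate also reaching it, limit read from the data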
# Target sequence (P55789 whole entry, looked up): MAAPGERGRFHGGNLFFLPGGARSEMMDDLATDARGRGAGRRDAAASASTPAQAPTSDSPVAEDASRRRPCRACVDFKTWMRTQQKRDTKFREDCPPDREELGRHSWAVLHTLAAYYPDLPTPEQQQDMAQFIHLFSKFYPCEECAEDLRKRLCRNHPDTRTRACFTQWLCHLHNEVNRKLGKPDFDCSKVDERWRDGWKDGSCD
# Starred values were filed as active, the others as inactive; . = no result shown. This is a sample that favours compounds with a hit; in the whole collection about 6.8% have one here.
SMILES,PHOSPHO1 block,HSF1 inh,HCV core dimer,AI-2 QS modul,HSF-1 act,ALR H2O2 inh
O=C(CCCCCN1C(=O)c2cccc3cccc(c23)C1=O)NCCO,2,4,-2,22,4,-9
CC(=O)c1c(C)[nH]c(C(=O)CSc2nnc(-c3ccco3)n2Cc2ccccc2)c1C,62*,6,5,3,11,8
COCc1ccc(C(=O)NC2CCCN(Cc3ccccc3F)C2)o1 (stereo unspecified),18,-2,0,16,-6,0
COc1ccc2[nH]c(=O)c(CN(C3CCCCC3)C(c3nnnn3Cc3ccco3)C(C)C)cc2c1 (stereo unspecified),37,96,70*,15,119*,.
c1ccc(CNc2c3ccccc3nc3ccccc23)cc1,3,-2,1,22,3,-9
Cc1cc(C(=O)N/N=C/c2ccc(C)o2)c2ccccc2n1,3,-5,-9,26,-8,0
O=C(Nc1ccccc1)N1CCN(Cc2ccc3c(c2)OCO3)CC1,-7,0,-3,23,6,-5
O=C(COC(=O)c1ccc(Cl)c(S(=O)(=O)N2CCOCC2)c1)NCc1ccco1,.,4,2,23,18,-1
C[C@@]12C(=O)N(CCc3c[nH]c4ccccc34)CC(=O)N1[C@H]1c3ccccc3OC[C@@H]1[C@@H]2c1ccccc1,.,.,.,.,.,0
CCOC(=O)c1c(NS(=O)(=O)c2ccc(Br)cc2)sc2c1CCC2,.,-1,70*,9,39,63
Cc1ccc(C(=O)NCCCNC(=O)c2ccco2)cc1,20,-6,-7,-3,-8,-13
Cn1cnc(S(=O)(=O)Nc2cc(-c3ccc(Cl)cc3)nn2C)c1,0,4,-7,28,13,-2
CCCc1ccc(OCc2ccc(C(=O)N3CCN(c4ccccn4)CC3)o2)c(OC)c1,6,16,5,23,33,-78
COc1ccc(-c2cc3c(=O)n(CC(=O)Nc4ccc(Cl)cc4)nc(C)n3n2)cc1,13,-2,-5,27,-17,-3
Cc1ccc(-n2nnnc2SCC(=O)Nc2ccc3c(c2)COC3=O)cc1C,10,2,49*,3,-5,-2
CSc1ccc(NC(N)=S)cc1,34,-4,-2,-7,-17,-2
COc1ccc(CS(=O)(=O)/C(Cl)=C(/Cl)C(=O)Nc2ccc(OC)nc2)cc1,7,23,8,30,37,98*
CCN(Cc1ccccc1)c1ccc(/C=C(\C#N)c2ccccn2)cc1,-2,53,5,15,103*,-16
C/C=C1\COC(C(=O)NCc2cccc(OC)c2OC)(C(F)(F)F)C=C1C=C1CCCCC1 (stereo unspecified),.,56,-4,31,69*,53
Cc1ccc(/C=N/Nc2nnc(Cc3ccccc3)c(=O)[nH]2)o1,27,4,-14,-5,9,-3
O=C(CN1CCOc2ccccc21)NCc1ccccc1,-11,-6,-5,10,15,98*
CCOc1cc2[nH]c(=S)n(CCCN3CCOCC3)c(=O)c2cc1OCC,7,-14,0,22,1,50
O=C(Nc1nnc(-c2ccc(F)cc2)o1)c1ccco1,18,-16,1,7,-39,96*
COc1cc(/C=C/C(=O)OCC(=O)NC2CCS(=O)(=O)C2)ccc1O (stereo unspecified),22,-1,-8,18,2,.
COc1ccc(NC(=O)N2CCC(CO)(CC3CCCCO3)CC2)c(OC)c1 (stereo unspecified),22,-3,-2,12,17,-5
SMILES,PHOSPHO1 block,HSF1 inh,HCV core dimer,AI-2 QS modul,HSF-1 act,ALR H2O2 inh
CN(C)c1ncnc2c1NC1=C(S2)C(=NCCCC(=O)O)CC(C)(C)C1,87*,0,-19,13,-8,72
O=C(CN1C(=O)NC(Cc2c[nH]c3ccccc23)C1=O)NCC(F)(F)F (stereo unspecified),28,-6,3,19,9,2
CCOc1ccc(CNC(=S)N/N=C\c2ccc([N+](=O)[O-])cc2)cc1,-2,7,21,9,9,99*
CNC(=O)c1c(I)c(C(=O)NCC(=O)Nc2c(I)c(C(=O)O)c(I)c(C(=O)NCCO)c2I)c(I)c(N(C)C(C)=O)c1I,.,.,-2,.,.,.
COc1ccc(Cl)cc1NC(=O)CCc1nc(-c2ccccc2F)no1,28,57,1,-1,69*,.
Cc1nn(C)c(C)c1CCC(=O)N1CCCC(Nc2ccc(C(C)C)cc2)C1 (stereo unspecified),4,-9,-3,33,-4,51
O=c1[nH]c(CCl)nc2cc(-c3ccc(F)cc3)sc12,17,17,17,30,53*,-15
CCC(C)C(=O)NCCc1ccc(S(N)(=O)=O)cc1 (stereo unspecified),-2,-4,-3,1,-3,5
CCN(CC)c1ccc(N=Cc2ccc([N+](=O)[O-])o2)cc1,7,-24,21,30,-15,.
CC(C)Nc1nc(NC(C)C)nc(N(C)N)n1,-3,-7,3,17,1,1
CC(=O)Nc1ccc(S(=O)(=O)NNC(=O)c2cc3c4ccccc4n(C)c3s2)cc1,22,6,14,21,-2,98*
CCC(C)NC(=S)N1CCN(C)CC1 (stereo unspecified),6,-3,-7,4,-2,-10
Cc1ccccc1-n1c(=O)c2ccccc2n(CC(=O)NCc2ccco2)c1=O,18,7,-2,2,-7,0
Cc1ccccc1S(=O)(=O)Cc1ccc(C(=O)NC2CCCCC2)o1,65*,3,-5,18,-18,-16
O=C1OCC/C1=C\c1ccc(O)cc1,34,-4,0,12,3,98*
COc1ccc(-c2cn(Cc3ccc(C(N)=O)cc3)c(-c3ccncc3)n2)cc1,.,.,-9,.,.,98*
C[C@@H]1O[C@@H](Oc2c(-c3ccc(O)c(O)c3)oc3cc(O)cc(O)c3c2=O)[C@H](O)[C@H](O)[C@H]1O,.,.,.,.,.,99*
CC(C)(C)Nc1nc(-c2ccc3c(c2)CCN3C(=O)C2CC2)cs1,36,2,-2,19,0,-15
O=S(=O)(Nc1nc2ccccc2nc1N1CCc2ccccc2C1)c1ccc(Br)cc1,18,.,8,.,.,6
